Reference: paper PMC4013422 (Chinese Journal of Cancer, 2011)
pIC50: −log10 of the molar value.

Key:
[1] = Solubility in deionized water
[2] = test system: skin lesions (basal cell carcinomas) of Krt6a-cre: Ptch1^neo/neo mice; assay: Topical treatment of basal cell carcinomas, tumor area by HE/ImageJ; type: in vivo, mouse
[3] = test system: Hh target genes in skin of Krt6a-cre: Ptch1^neo/neo mice; assay: Hh target gene expression in treated skin; type: in vivo, mouse; settings: Figure 5C
Outline: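 Tumour-bearing transgenic mice received test compound in 70% ethanol, applied topically to the abdominal skin daily for 21 days; 70% ethanol on the mid-belly served as control. Skin halves were frozen at –80°C. TRIzol total RNA (1 µg) was reverse-transcribed. Gene-specific probes were used for qPCR, with triplicate CT values analysed by the comparative CT method, normalised to 18S RNA and expressed relative to a calibrator.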

[4] = test system: Hh signaling-dependent motor neuron differentiation (E14Tg2a.4 embryonic stem cells); type: cell-based, mouse
Outline: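 Mouse E14Tg2a.4 ES cells seeded at 5 × 10^5 cells/mL in ES medium without LIF on ultra-low-adhesion plates for 2 days to form embryoid bodies. Motor neurons induced with retinoic acid 100 nmol/L plus purmorphamine 2.5 µmol/L for 5–7 days, with test compound in the induction medium. Read-outs: Hb9 immunofluorescence, and real-time PCR of Hip, FoxA2, Olig2 and Hb9.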

[5] = Plasma half-life from mouse blood samples; type: in vivo; settings: intraperitoneal

Row | Solubility in water [1] | Molecule | Reduction of tumor area ([2]; KAAD-Cyc (1 µmol/L topical per methods), data not shown) | Maximum reduction in tumor area ([2]; Cyc treatment group, topical daily for 21 days) | Hedgehog target gene expression (HIP and Ptch1), RT-PCR [3] | pIC50 ([4]; Mus musculus, Neuron, read-out: IC50, inhibitory activity for Hh signaling-dependent motor neuron differentiation) | Effect on motor neuron differentiation / expression of differentiation markers ([4]; compound at 50 nmol/L) | half-life [5]
1 | not water soluble | 3-Keto-N- (aminoethyl-aminocaproyl-dihydro-cinnamoyl) (KAAD)-Cyc [KAAD-Cyc] | more than half |  |  |  |  | 
2 |  | CC1=C2C[C@H]3[C@@H](CC=C4C[C@@H](O)CC[C@@]43C)[C@@H]2CC[C@]12O[C@@H]1C[C@H](C)CN[C@H]1[C@H]2C [Cyc, Cyclopamine] |  | less than 5% | little effects | 6.52 | no significant effects | 1 to 4 h
